Test [1] is described as follows: inhibitors of TNFa-induced NFkB p65 translocation, primary screen, imaging, HUVEC, MLSMR starter and 10KST1 sets (AID 438;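 active means inhibition above 20% together with a positive visual image hit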;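 further: compound added about 3h40 before a 20 min TNFalpha stimulation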;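 on inhibition: signal is the nuclear over cytoplasmic p65 intensity ratio per well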). The conditions noted are these: HUVEC TNFa-induced p65 nuclear translocation; cell count: measured here: nuclei count (cytotoxicity indicator), at 2.08 µM; inhibition: at 2 µM, stronger effect = higher value, 0% TNFa-plus-vehicle, 100% no-TNFa wells.
A short description of test [2]: endothelial E-selectin expression blockers – imaging, HUVEC, immunofluorescence, MLSMR starter and 10KST1 sets, primary screen (AID 487;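 active means visually confirmed hit in the image check and inhibition above 20%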;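 on inhibition: signal is fraction of cell area covered by stained E-selectin grains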;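 on nuclei count: 100% = median nuclei count of all wells on the same plate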). The conditions noted are these: HUVEC TNFalpha-induced E-selectin immunofluorescence imaging, at 2 µM; inhibition: stronger effect = higher value; nuclei count: measured here: cell number, toxicity.
Test [3] can be described thus: Primary imaging screen for DUSP6 inhibitors that restore phospho-Erk in transfected HeLa cells, chemical complementation (AID 609;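 active means compounds giving at least 50% inhibition in the cell-based MKP-3 phosphatase rescue imaging test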;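 on inhibition: phospho-Erk level distribution per well compared with pooled transfected vehicle control wells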). The conditions noted are these: HeLa MKP-3 transfected, phospho-Erk imaging KS statistic, at 10 µM, cells stimulated with TPA for 15 min.
In test [4] the target is Dual specificity protein phosphatase 6 (Homo sapiens) (UniProt Q16828). The description is as above. The conditions noted are these: HeLa MKP-3 transfected, phospho-Erk imaging KS statistic; at 10 µM; stronger effect = higher value; cells stimulated with TPA for 15 min.
For test [5], the target named is Voltage-gated potassium channel subunit beta-2 (Rattus norvegicus) (UniProt P62483). Briefly: inhibitors of rat Kvbeta2 reductase activity – biochemical, NADPH fluorescence, primary screen (AID 622;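 active means fluorescence slope higher than the sample average by over 3 SD, cut at about -0.22 in these data, passing the limit was not always enough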;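 further: slope of raw intensity against log time taken from 70 to 1610 s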). The conditions noted are these: recombinant KvBeta, 4-cyanobenzaldehyde reduction, at 10 µM, stronger effect = higher value.
The target is the same in test [6]. Nature of the test: enhancers of rat Kvbeta2 NADPH turnover – biochemical, NADPH fluorescence, primary screen (AID 623;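 active means NADPH fluorescence slope more negative than the mean of all samples by about 3 SD, 99.7% confidence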;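 further: fluorescence intensity change per second fitted from 20 to 320 s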). To be noted: Recombinant KvBeta, NADPH fluorescence decrease slope, 10 min; at 10 µM; stronger effect = lower value.
Test [7] has as its target Alpha-2C adrenergic receptor (Homo sapiens) (UniProt P18825). Nature of the test: compounds altering alpha2C-coupled GIRK flux – cell-based, HEK293 alpha2C/GIRK1/2, thallium flux, primary screen (AID 624;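 active means fluorescence slope after compound addition differing from the mean of all screened samples at 99.7% confidence, in either direction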;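 further: slope of fluorescence ratio to pre-addition baseline per second over 15 to 24 s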). To be noted: thallium flux BTC fluorescence, at 10 µM, actives lie on both sides.
Test [8] is described as follows: inhibitors of larval lipid processing in zebrafish, primary screen, whole organism, PED6 fluorescence, gall bladder and intestine (AID 686;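 active means a full or partial loss of lipid-probe fluorescence in the fish gall bladder, intestine or both, judged by eye; inactive means no fluorescence loss, or compound toxic to the fish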;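 further: larvae 5 to 7 days old with five fish per well; signal comes from phospholipase A2 cleavage of quenched PED6 carried via bile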). To be noted: Zebrafish larvae PED6 lipid processing, fluorescence scoring; screened at 20 µM (by protocol). In outline: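 Incubation: overnight exposure of larvae to compound plus PED6 / Test system: live zebrafish larvae aged 5-7 days, whole organism / Amount: 5 larvae per well / Read-out basis: visual per-well fluorescence inhibition score / Signal: visual fluorescence microscopy scoring of gall bladder, gut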

Test [9] can be described thus: loss of swimming-algae plug formation – whole organism, Chlamydomonas reinhardtii, WT vs cilia-less mutant, absorbance, 96-well, primary screen (AID 463189).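 Further: 0% = wild type cc124 cells in DMSO and 100% = ciliumless bld1 mutant cells.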 The conditions noted are these: Chlamydomonas reinhardtii gravitaxis, OD600 absorbance, 2 days; at 10 µM; stronger effect = higher value.
[10] abbreviates: measured here: cell density z-score.
Setting [11] is: measured here: nuclear c-Myc green intensity z-score.
The mark [12] stands for this setting: measured here: nuclear pErk red intensity z-score, stronger effect = higher value.

Active and inactive are the calls of the source.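 How the source made its calls, unless noted: active means inhibition at or above 50% relative to wild type and mutant plate controls; inactive means inhibition below 50%.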

For orientation: inhibition means the change of the read-out against control, counted positive when it falls.

Chain of Alpha-2C adrenergic receptor (Homo sapiens) (P18825 whole entry, looked up): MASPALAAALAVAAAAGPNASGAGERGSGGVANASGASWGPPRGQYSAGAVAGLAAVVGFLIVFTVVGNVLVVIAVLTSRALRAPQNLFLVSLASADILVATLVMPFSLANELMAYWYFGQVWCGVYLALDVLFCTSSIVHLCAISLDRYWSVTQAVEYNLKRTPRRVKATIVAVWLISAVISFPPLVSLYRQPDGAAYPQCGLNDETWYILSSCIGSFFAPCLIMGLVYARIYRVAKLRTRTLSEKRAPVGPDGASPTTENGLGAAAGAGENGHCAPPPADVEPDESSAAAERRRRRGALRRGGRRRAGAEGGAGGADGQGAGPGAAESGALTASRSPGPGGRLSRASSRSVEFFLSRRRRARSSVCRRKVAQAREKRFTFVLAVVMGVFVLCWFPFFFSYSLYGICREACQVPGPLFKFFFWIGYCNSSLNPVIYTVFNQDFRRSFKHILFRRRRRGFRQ
Chain of Dual specificity protein phosphatase 6 (Homo sapiens) (Q16828 whole entry, looked up): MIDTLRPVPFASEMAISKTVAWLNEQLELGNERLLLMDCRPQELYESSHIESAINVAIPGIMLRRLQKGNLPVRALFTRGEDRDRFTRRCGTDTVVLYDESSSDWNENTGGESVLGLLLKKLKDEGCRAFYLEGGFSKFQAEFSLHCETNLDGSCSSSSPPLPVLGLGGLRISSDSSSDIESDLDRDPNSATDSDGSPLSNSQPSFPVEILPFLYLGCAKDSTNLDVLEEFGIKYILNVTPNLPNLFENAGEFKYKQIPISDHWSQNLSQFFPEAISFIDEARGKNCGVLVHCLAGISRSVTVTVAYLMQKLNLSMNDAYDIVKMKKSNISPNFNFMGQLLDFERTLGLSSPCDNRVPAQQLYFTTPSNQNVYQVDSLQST
Chain of Voltage-gated potassium channel subunit beta-2 (Rattus norvegicus) (P62483 whole entry, looked up): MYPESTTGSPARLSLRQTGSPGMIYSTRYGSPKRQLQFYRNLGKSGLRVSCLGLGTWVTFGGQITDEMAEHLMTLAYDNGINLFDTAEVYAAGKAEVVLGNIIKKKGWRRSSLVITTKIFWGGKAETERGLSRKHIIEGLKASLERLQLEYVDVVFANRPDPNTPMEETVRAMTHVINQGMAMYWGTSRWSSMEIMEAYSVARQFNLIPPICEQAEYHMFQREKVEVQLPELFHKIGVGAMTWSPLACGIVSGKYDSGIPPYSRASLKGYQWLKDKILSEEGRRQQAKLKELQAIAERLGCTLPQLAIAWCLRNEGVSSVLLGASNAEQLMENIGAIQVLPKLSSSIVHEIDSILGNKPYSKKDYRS

For the molecule `Cc1ccc2[nH]c3c(c2c1)CN(C(=O)CN1CCCc2ccccc21)CC3`, in test [1], the cell count is 557. The inhibition is -8.1% (inactive) in [1], -104% (inactive) in test [2], 2.92% (inactive) in test [4] and 15.5% (inactive) in test [9]. The nuclei count in [2] came out at 142%. For the same molecule, the z-score in test [3] (setting [10]) is -0.606; in test [3] (setting [11]), -1.61; in [3] (setting [12]), -0.633. For the same molecule, the fluorescence slope in [5] is -0.439 (inactive). The NADPH fluorescence slope in test [6] is -7.1e-05 (inactive). Also, in test [7], the slope was 0.00496 (inactive). Further, the outcome in [8] is “active; weak signal in gallbladder and intestine”.
In the case of `Cc1nc2oc(C(=O)c3ccc(Br)cc3)c(N)c2c2c1COC(C)(C)C2`, in test [1], the cell count is 643. Besides, the inhibition in test [1] is -7.3% (inactive); in test [2], -142% (inactive); in test [4], 24.7% (inactive); in test [9], 39.3% (inactive). Besides, in test [2], the nuclei count is 119%. In addition, the z-score is 0.13 in test [3] (setting [10]), -0.803 in [3] (setting [11]) and -0.664 in test [3] (setting [12]). In addition, in test [5], the fluorescence slope was -0.532 (inactive). Also, the NADPH fluorescence slope in test [6] is -5.4e-05 (inactive). Also, in [7], the slope was 0.00462 (inactive). In addition, in [8], the molecule was called inactive.
`c1cncc(-c2nnc3sc(C4CCCCC4)nn23)c1`: the cell count in test [1] is 507. The inhibition in [1] is -5.5% (inactive); in [2], -138% (inactive); in [4], 8.31% (inactive); in test [9], 91.8% (active). The molecule further yielded a nuclei count in test [2] of 106%. Further, the z-score in [3] (setting [10]) was 0.167; in test [3] (setting [11]), -0.011; in [3] (setting [12]), 0.328. The fluorescence slope in test [5] is -0.442 (inactive). Besides, the NADPH fluorescence slope in test [6] was 1.1e-05 (inactive). Also, in test [7], the slope was 0.00837 (inactive). Also, in [8], the molecule was called inactive.
With `c1csc(Cc2nn3c(-c4ccncc4)nnc3s2)c1`, the cell count in test [1] was found to be 669. In addition, the inhibition was -1.9% (inactive) in [1], -17.9% (inactive) in test [2], -6.06% (inactive) in test [4] and 8.13% (inactive) in test [9]. The molecule also yielded a nuclei count in test [2] of 159%. In addition, the z-score in test [3] (setting [10]) is 0.0409; in test [3] (setting [11]), 0.511; in [3] (setting [12]) it was -0.101. Moreover, the fluorescence slope in test [5] was -0.412 (inactive). For the same molecule, the NADPH fluorescence slope in [6] was -0.000115 (inactive). In addition, the slope in test [7] was 0.00514 (inactive). The result in [8] was inactive.
With `Cn1nnnc1SCC(=O)NCC(=O)c1ccccc1`, in [1], the cell count is 527. Also, the inhibition in test [1] is -4.5% (inactive); in [2] it was -74.2% (inactive); in test [4] it was -7.01% (inactive); in [9], 10.2% (inactive). For the same molecule, the nuclei count in test [2] was 146%. For the same molecule, the z-score in test [3] (setting [10]) was 0.246; in test [3] (setting [11]) it was -1.91; in test [3] (setting [12]), 0.111. Besides, in test [5], the fluorescence slope is -0.527 (inactive). Besides, the NADPH fluorescence slope in test [6] was -6.9e-05 (inactive). Moreover, the slope in test [7] was 0.00467 (inactive). Besides, the result in [8] was inactive.
On to `O=C(Nc1nc(=O)c2ccccc2s1)c1ccccc1`, for which the cell count in test [1] is 647. The inhibition in [1] was 5.5% (inactive); in [2], -58.7% (inactive); in test [4], 9.61% (inactive); in [9], 13.1% (inactive). The nuclei count in test [2] was 158%. The z-score was 0.159 in [3] (setting [10]), -0.389 in [3] (setting [11]) and 0.0783 in test [3] (setting [12]). In test [5], the fluorescence slope is -0.505 (inactive). The NADPH fluorescence slope in [6] is -4.5e-05 (inactive). Besides, the slope in test [7] is 0.00905 (active). In test [8], the molecule was called inactive.
As for `Cn1ncc(N=Cc2ccccc2O)c1C(=O)Nc1ccccc1`, the cell count in test [1] is 635. Besides, the inhibition in test [1] was -3.8% (inactive); in test [2], -20.9% (inactive); in test [4] it was 4.25% (inactive); in [9], 0.038% (inactive). Further, the nuclei count in [2] is 140%. For the same molecule, the z-score was -0.0255 in test [3] (setting [10]), 0.841 in [3] (setting [11]) and 1.17 in [3] (setting [12]). For the same molecule, the fluorescence slope in test [5] was -0.5 (inactive). Also, the NADPH fluorescence slope in test [6] was -0.000122 (inactive). Besides, the slope in [7] was 0.00441 (inactive). Besides, in test [8], the outcome was inactive.
Take `COc1ccc(OCC(O)Cn2c(Nc3cccc(C)c3)nc3c2c(=O)n(C)c(=O)n3C)cc1` (centres undefined): the cell count in test [1] is 514. Also, the inhibition in test [1] was -0.2% (inactive); in test [2], -160% (inactive); in test [4], 26.3% (inactive); in test [9] it was 7.54% (inactive). In test [2], the nuclei count turned out to be 139%. The z-score in test [3] (setting [10]) was 1.7; in [3] (setting [11]), -1.51; in test [3] (setting [12]), -0.035. Besides, the fluorescence slope in test [5] was -0.541 (inactive). The NADPH fluorescence slope in test [6] was -3.3e-05 (inactive). Moreover, in test [7], the slope is 0.00591 (inactive). The result in test [8] was inactive.
For `Cc1cc2c(c(=O)n1CC1CCCO1)C(c1ccc3c(c1)OCO3)C(C#N)=C(N)O2` (centres undefined), in test [1], the cell count is 430. Also, the inhibition in test [1] is -3.9% (inactive); in test [2] it was -118% (inactive); in test [4], -2.91% (inactive); in test [9], -9.27% (inactive). Also, in test [2], the nuclei count is 138%. Also, the results for the z-score in test [3] (setting [10]), in test [3] (setting [11]) and in test [3] (setting [12]) were -0.219, 0.61 and 1.43, respectively. The fluorescence slope in [5] was -0.369 (inactive). For the same molecule, in test [6], the NADPH fluorescence slope was -4.9e-05 (inactive). In addition, the slope in [7] is 0.00655 (inactive). Moreover, in test [8], the molecule was called inactive.
As to `O=C(Nn1cnnc1)C(c1ccccc1)c1ccccc1`, in [1], the cell count worked out at 338. Moreover, the inhibition in test [1] was -3.7% (inactive); in [2], -164% (inactive); in test [4] it was 1.75% (inactive); in test [9] it was 17.9% (inactive). In addition, the nuclei count in [2] worked out at 159%. For the same molecule, the z-score was 1.4 in [3] (setting [10]), 0.734 in test [3] (setting [11]) and 1.08 in test [3] (setting [12]). In [5], the fluorescence slope is -0.417 (inactive). In addition, the NADPH fluorescence slope in [6] is -7.3e-05 (inactive). Further, in test [7], the slope was 0.00619 (inactive). In addition, the outcome in [8] was inactive.
`COc1ccccc1-c1nn2c(-c3ccco3)nnc2s1`: the cell count in [1] amounted to 544. For the same molecule, the inhibition was -2.9% (inactive) in test [1], -39.4% (inactive) in test [2], -2.47% (inactive) in test [4] and 10.9% (inactive) in [9]. This molecule showed a nuclei count in test [2] of 162%. Besides, the z-score in test [3] (setting [10]) is 0.365; in test [3] (setting [11]), -0.311; in test [3] (setting [12]), -0.198. The fluorescence slope in test [5] is -0.42 (inactive). In addition, the NADPH fluorescence slope in test [6] was -8.7e-05 (inactive). The slope in test [7] is 0.00698 (inactive). The result in test [8] was inactive.
On to `CCCCCCC(=O)N1CCN(c2cc3c(cc2F)c(=O)c(C(=O)O)cn3CC)CC1`, for which the cell count in test [1] was determined as 402. The inhibition is 6% (inactive) in test [1], -166% (inactive) in test [2], 6.04% (inactive) in test [4] and 4.18% (inactive) in test [9]. The nuclei count in test [2] was found to be 224%. The z-score in test [3] (setting [10]) was -1.36; in test [3] (setting [11]) it was 0.0882; in [3] (setting [12]), 0.161. For the same molecule, in [5], the fluorescence slope was -0.0683 (inactive). Further, the NADPH fluorescence slope in test [6] was -1.7e-05 (inactive). The slope in test [7] was 0.0054 (inactive). In addition, the molecule was classed as inactive in [8].
Turning to `CCOC(=O)c1cc2cc(OC)ccc2[nH]1`, the cell count in test [1] was found to be 596. For the same molecule, the inhibition in test [1] was -5.3% (inactive); in test [2] it was -44.6% (inactive); in test [4] it was 5.57% (inactive); in test [9], 26.5% (inactive). Further, the nuclei count in test [2] came to 87.4%. In addition, the z-score was -0.384 in test [3] (setting [10]), 1.83 in test [3] (setting [11]) and 0.163 in test [3] (setting [12]). Moreover, in test [5], the fluorescence slope is -0.497 (inactive). Moreover, in test [6], the NADPH fluorescence slope is -9.6e-05 (inactive). In [7], the slope is 0.00467 (inactive). The molecule was classed as inactive in test [8].
